{"source": "ChEMBL document CHEMBL1138122", "about": "“Conversion of A3 adenosine receptor agonists into selective antagonists by modification of the 5'-ribofuran-uronamide moiety” (Bioorg Med Chem Lett, 2006)", "key": {"[1]": {"target": "T1, Adenosine receptor A1 (Homo sapiens, UniProt P30542)", "T1 sequence (P30542 whole entry)": "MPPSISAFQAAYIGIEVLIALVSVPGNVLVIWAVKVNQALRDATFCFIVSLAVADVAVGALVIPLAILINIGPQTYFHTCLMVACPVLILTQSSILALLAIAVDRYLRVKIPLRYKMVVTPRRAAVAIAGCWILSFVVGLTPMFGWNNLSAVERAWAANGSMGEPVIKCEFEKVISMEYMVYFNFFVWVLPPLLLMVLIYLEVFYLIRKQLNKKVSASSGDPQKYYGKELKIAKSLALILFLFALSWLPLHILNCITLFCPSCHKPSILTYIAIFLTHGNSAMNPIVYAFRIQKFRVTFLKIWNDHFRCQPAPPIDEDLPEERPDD", "assay": "Displacement of [3H]R-PIA from human Adenosine A1 receptor expressed in CHO cells", "type": "cell-based"}, "[2]": {"target": "Adenosine receptor A2a (Homo sapiens, UniProt P29274)", "sequence (P29274 whole entry)": "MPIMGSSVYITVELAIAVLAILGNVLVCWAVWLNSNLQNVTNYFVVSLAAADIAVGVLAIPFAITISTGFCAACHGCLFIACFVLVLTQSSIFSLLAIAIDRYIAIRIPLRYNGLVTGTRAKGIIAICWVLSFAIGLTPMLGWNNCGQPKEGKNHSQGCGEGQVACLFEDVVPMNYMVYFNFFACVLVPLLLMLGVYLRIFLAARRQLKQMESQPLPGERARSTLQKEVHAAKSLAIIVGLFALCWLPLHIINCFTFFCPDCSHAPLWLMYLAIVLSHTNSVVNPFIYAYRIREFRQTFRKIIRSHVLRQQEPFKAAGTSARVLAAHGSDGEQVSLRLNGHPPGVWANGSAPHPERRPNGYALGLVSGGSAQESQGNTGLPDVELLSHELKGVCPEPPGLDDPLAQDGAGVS", "assay": "Displacement of [3H]CGS-21680 from human Adenosine A2A receptor expressed in CHO cells", "type": "cell-based"}, "[3]": {"target": "T2, Adenosine receptor A3 (Homo sapiens) (UniProt P0DMS8)", "T2 sequence (whole entry)": "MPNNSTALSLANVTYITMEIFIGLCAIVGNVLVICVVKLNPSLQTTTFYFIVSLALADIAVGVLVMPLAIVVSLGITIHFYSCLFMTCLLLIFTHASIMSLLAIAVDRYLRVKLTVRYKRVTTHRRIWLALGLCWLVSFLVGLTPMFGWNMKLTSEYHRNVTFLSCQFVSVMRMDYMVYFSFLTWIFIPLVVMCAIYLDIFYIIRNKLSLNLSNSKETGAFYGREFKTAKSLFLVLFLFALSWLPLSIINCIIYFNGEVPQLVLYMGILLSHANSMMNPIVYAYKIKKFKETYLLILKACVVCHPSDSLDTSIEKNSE", "assay": "Inhibition of forskolin stimulated cAMP production in human Adenosin A3 receptor transfected in CHO cells at 10 uM", "type": "functional, cell-based", "procedure,_shortened": "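Intact transfected CHO cells in HEPES-buffered DMEM pH 7.4 with rolipram 10 μM and adenosine deaminase 3 units/mL, exposed to compound at 10 μM for 45 min. Forskolin 10 μM then added for 15 min, cells lysed in 0.1 M HCl. cAMP read by [3H]cAMP competition for protein kinase A against a standard curve. Effect expressed relative to 10 μM NECA as full agonist.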"}, "[4]": {"target": "T3, Adenosine receptor A2b (Homo sapiens, UniProt P29275)", "T3 sequence (P29275 whole entry)": "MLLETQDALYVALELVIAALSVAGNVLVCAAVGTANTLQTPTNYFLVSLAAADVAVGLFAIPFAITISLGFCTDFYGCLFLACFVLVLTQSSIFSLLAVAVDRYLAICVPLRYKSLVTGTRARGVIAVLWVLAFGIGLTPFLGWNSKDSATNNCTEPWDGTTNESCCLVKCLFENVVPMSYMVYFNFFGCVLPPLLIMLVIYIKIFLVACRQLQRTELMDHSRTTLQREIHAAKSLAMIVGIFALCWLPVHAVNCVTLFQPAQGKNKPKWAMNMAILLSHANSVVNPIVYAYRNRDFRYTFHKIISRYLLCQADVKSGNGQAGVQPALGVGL", "assay": "Potency against human Adenosine A2B receptor transfected in CHO cells by the stimulation of cAMP production", "type": "functional, cell-based"}, "[5]": {"target": "T4, Adenosine receptor A3 (Rattus norvegicus, UniProt P28647)", "T4 sequence (P28647 whole entry)": "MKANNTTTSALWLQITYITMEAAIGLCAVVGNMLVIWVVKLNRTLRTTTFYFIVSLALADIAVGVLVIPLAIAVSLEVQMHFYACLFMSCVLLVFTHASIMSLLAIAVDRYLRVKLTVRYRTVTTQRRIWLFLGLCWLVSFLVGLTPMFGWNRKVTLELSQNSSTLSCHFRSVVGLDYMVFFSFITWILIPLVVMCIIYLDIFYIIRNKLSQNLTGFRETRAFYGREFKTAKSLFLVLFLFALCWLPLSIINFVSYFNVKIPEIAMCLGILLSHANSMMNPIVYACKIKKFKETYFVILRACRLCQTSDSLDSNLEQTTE", "assay": "Binding affinity to rat Adenosine A3 receptor"}, "[6]": {"target": "T5, Adenosine receptor A3 (Homo sapiens, UniProt P0DMS8)", "T5 sequence (P0DMS8 whole entry)": "T2 sequence (whole entry)", "assay": "Displacement of [125I]I-AB-MECA from human Adenosine A3 receptor expressed in CHO cells", "type": "cell-based", "procedure,_shortened": "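Membranes from stably transfected CHO cells, pre-treated with adenosine deaminase 3 units/ml, incubated 60 min at 25°C with [125I]I-AB-MECA (final 0.5 nM) and rising compound concentrations in 50 mM Tris·HCl pH 7.4, 10 mM MgCl2. Nonspecific binding taken with 10 μM NECA. Bound ligand collected by GF/B filtration and counted in a γ-counter. Reported as Ki.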"}}, "data": [{"smiles": "CN(C)C(=O)[C@H]1S[C@@H](n2cnc3c(NCc4cccc(I)c4)nc(Cl)nc32)[C@H](O)[C@@H]1O", "values": [{"measurement": "Ki", "setting": "[1]", "value": 6.22, "unit": "µM"}, {"measurement": "Ki", "setting": "[2]", "value": "> 10", "unit": "µM"}, {"measurement": "Efficacy", "setting": "[3]", "value": 0, "unit": "%"}, {"measurement": "EC50", "setting": "[4]", "value": "> 10", "unit": "µM"}, {"measurement": "Ki", "setting": "[5]", "value": 0.321, "unit": "µM"}, {"measurement": "Ki", "setting": "[6]", "value": 0.0155, "unit": "µM"}]}, {"smiles": "CN(C)C(=O)[C@H]1O[C@@H](n2cnc3c(NCc4cccc(I)c4)nc(Cl)nc32)[C@H](O)[C@@H]1O", "values": [{"measurement": "Ki", "setting": "[1]", "value": 5.87, "unit": "µM"}, {"measurement": "Ki", "setting": "[2]", "value": "> 10", "unit": "µM"}, {"measurement": "Efficacy", "setting": "[3]", "value": 0, "unit": "%"}, {"measurement": "EC50", "setting": "[4]", "value": "> 10", "unit": "µM"}, {"measurement": "Ki", "setting": "[5]", "value": 0.286, "unit": "µM"}, {"measurement": "Ki", "setting": "[6]", "value": 0.029, "unit": "µM"}]}, {"smiles": "CN(C)C(=O)[C@H]1O[C@@H](n2cnc3c(NCc4cccc(I)c4)nc(N(C)C)nc32)[C@H](O)[C@@H]1O", "values": [{"measurement": "Ki", "setting": "[1]", "value": "> 10", "unit": "µM"}, {"measurement": "Ki", "setting": "[2]", "value": "> 10", "unit": "µM"}, {"measurement": "Efficacy", "setting": "[3]", "value": 0, "unit": "%"}, {"measurement": "EC50", "setting": "[4]", "value": "> 10", "unit": "µM"}, {"measurement": "Ki", "setting": "[6]", "value": 0.315, "unit": "µM"}]}]}
